Measurements from ChEMBL document CHEMBL1134481, “Development of a pharmacophore model for histamine H3 receptor antagonists, using the newly developed molecular modeling program SLATE” (J Med Chem, 2001).

Columns and labels:
Format in all cases: tissue-based
[1] = biological target: Histamine H3 receptor (Cavia porcellus, UniProt Q9JI35); assay: Displacement of [3H]Nalpha-methylhistamine from histamine H3 receptors in homogenates of rat cerebral cortex; conditions: read-out: pA2 (converted)
[2] = biological target: T1, Histamine H3 receptor (Rattus norvegicus, UniProt Q9QYN8); assay: (§1) Ability to displace [3H]Nalpha-methylhistamine from histamine H3 receptors in homogenates of rat cerebral cortex
T1 sequence (Q9QYN8 whole entry): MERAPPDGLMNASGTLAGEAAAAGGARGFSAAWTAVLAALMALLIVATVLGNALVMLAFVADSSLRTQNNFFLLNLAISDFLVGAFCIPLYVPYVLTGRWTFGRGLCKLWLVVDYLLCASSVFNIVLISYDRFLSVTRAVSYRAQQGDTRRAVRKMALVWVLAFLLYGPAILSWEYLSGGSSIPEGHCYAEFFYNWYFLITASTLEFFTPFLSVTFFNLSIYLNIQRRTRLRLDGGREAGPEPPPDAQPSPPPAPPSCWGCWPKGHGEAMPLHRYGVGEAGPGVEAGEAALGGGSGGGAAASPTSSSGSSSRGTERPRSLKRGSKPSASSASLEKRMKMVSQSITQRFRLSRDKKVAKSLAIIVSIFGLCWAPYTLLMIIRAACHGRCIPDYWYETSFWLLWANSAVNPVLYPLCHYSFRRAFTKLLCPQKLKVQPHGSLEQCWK
In short: (§2)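 Binding used 30 µg protein and 1 nM [³H]-Nα-methylhistamine with 0.1–10 000 nM compound, in 50 mM Na⁺ phosphate pH 7.4, for 40 min at 25 °C. Samples were filtered on PEI-treated GF/C and counted by scintillation. Ki = IC50/(1+[ligand]/Kd).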

[3] = biological target: T1, Histamine H3 receptor; assay: as §1; remark: listed apart in the source
In short: as §2, with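 “Rat cortex membranes were made by homogenizing in Tris/HCl (50 mM, 5 mM MgCl₂, 145 mM NaCl, pH 7.4) and spinning at 800g, then twice at 40000g. Binding” for “Binding”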

Histamine H3 receptor (Cavia porcellus, UniProt Q9JI35), sequence (Q9JI35 whole entry): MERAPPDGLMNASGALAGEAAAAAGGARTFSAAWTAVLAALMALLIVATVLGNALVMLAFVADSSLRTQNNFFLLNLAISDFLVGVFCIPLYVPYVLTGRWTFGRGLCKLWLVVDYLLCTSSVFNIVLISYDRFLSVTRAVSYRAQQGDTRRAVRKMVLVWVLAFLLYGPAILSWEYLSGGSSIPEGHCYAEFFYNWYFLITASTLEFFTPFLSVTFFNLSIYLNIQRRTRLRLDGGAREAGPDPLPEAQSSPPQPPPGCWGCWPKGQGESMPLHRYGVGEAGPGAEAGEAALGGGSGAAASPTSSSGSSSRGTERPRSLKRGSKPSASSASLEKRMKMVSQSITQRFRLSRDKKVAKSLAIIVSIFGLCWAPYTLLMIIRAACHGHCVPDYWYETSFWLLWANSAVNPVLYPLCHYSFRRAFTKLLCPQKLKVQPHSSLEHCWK

SMILES	Kb [1]	Ki [2]	other results
NC(=NCc1ccc(Cl)cc1)SCCCc1cnc[nH]1 [CLOBENPROPIT]	0.158 nM		
CCCS/C(=N/C)NCc1ccc(Cl)cc1		> 100000 nM	
S=C(NC1CCCCC1)N1CCC(c2cnc[nH]2)CC1 [THIOPERAMIDE]	1.26 nM		
O=C(NCCCc1c[nH]cn1)NC1CCCCC1	50.1 nM		
Clc1ccc(CN=C(NC2CCCCC2)SCCCc2cnc[nH]2)cc1		0.501 nM	
Ic1ccc(COCCCc2c[nH]cn2)cc1 [IODOPROXYFAN]	5.01 nM		
c1nc(CCC2CCNCC2)c[nH]1	3.98 nM		
CC/N=C(\NCc1ccc(Cl)cc1)SCCCc1c[nH]cn1		7.94 nM	
N=C(Cc1ccc(Cc2cnc[nH]2)cc1)NCc1ccc(Cl)cc1			Ki [3]: 7 nM
CC(C)(C)CC#CC1CC1c1cnc[nH]1 (stereo unspecified)			Ki [3]: 0.18 nM
Clc1ccc(Cc2noc(CCCc3cnc[nH]3)n2)cc1	7.94 nM		
O=C(Cc1ccc(Cl)cc1)OCCCc1c[nH]cn1			Ki [3]: 14 nM
C/N=C(/NCc1ccc(Cl)cc1)SCCCc1c[nH]cn1		3.16 nM	
NC(/C=C/C1CC1c1c[nH]cn1)CC1CCCCC1 (stereo unspecified)			Ki [3]: 0.4 nM
c1nc(CCCS/C(=N/C2CCCCC2)NC2CCCCC2)c[nH]1		12.6 nM	
Clc1ccc(CNCCCCCc2c[nH]cn2)cc1	1.26 nM		
